# Assay results as given in ChEMBL document CHEMBL5674865, “BRD4 associates with p53 in DNMT3A-mutated leukemia cells and is implicated in apoptosis by the bromodomain inhibitor JQ1” (Cancer Med, 2013).
# Activity calls are given as the source filed them. The rule behind the calls is not given here.
# Experiments:
# [1] = tested on: OCI-AML-3; assay: Antiproliferative activity against human OCI-AML-3 cells harbouring DNMT3A-R882C and NPM1c mutants co-expressing wild-type p53 at 1 uM assessed as decrease in cell viability after 96 hrs by WST-1 assay; assay type: functional, cell-based
# In short: (§1)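 WST-1 viability assay. 2 × 10^4 cells per well with compound, incubated for the indicated times, read at 450 nm 2–4 h after WST-1 addition. Viability is given as % of untreated cells by optical density. Compounds are dissolved in DMSO and diluted in PBS.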
# [2] = tested on: OCI-AML-3; assay: Induction of DNA damage in human OCI-AML-3 cells harbouring DNMT3A-R882C and NPM1c mutants co-expressing wild-type p53 at 0.25 uM assessed as induction of gammaH2AX incubated for 24 hrs in combination with […] by immunolabeling method; assay type: functional, cell-based
# In short: (§2)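 OCI-AML3 cells treated 24 h with 0.25 µmol/L JQ1, alone or with 10 µmol/L KU60019, […] caffeine or 1 µmol/L NU7026 added together. Cells cytospun, fixed in 4% paraformaldehyde and permeabilized with 0.2% Triton X-100. Stained with anti-γH2AX (1:500) and anti-53BP1 (1:1000) for 1 h at RT, then fluorescent secondaries and DAPI. Pan-nuclear γH2AX cells and 53BP1 foci scored by microscopy. Three experiments.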
# [3] = tested on: OCI-AML-3; assay: Antiproliferative activity against human OCI-AML-3 cells harbouring DNMT3A-R882C and NPM1c mutants co-expressing wild-type p53 at 0.25 uM assessed as decrease in cell viability after 96 hrs by trypan blue assay; assay type: functional, cell-based
# In short: (§3)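 OCI-AML3 growth curves. 80,000 cells per well in medium with or without 0.25 µmol/L JQ1. Viable cells counted by trypan blue exclusion every 24 h up to 96 h.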
# [4] = tested on: OCI-AML-3; assay: Induction of apoptosis in human OCI-AML-3 cells harbouring DNMT3A-R882C and NPM1c mutants co-expressing wild-type p53 at 0.25 uM assessed as activation of caspase 3/7 measured in combination of 20 nM trichostatin A after 24 hrs by Caspase-Glo 3/7 assay; assay type: functional, cell-based
# In short: (§4)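 Caspase-Glo 3/7 luminescence assay. OCI-AML3, Raji or K562 cells plated at 20,000 per well and treated with 0.25 µmol/L JQ1, with or without 20 nmol/L TSA. Luminescence read at 2, 4 or 24 h.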
# [5] = tested on: OCI-AML-3; assay: Antiproliferative activity against human OCI-AML-3 cells harbouring DNMT3A-R882C and NPM1c mutants co-expressing wild-type p53 at 0.25 uM assessed as decrease in cell viability in combination of 0.625 uM vorinostat after 72 hrs by WST-1 assay; assay type: functional, cell-based
# In short: (§5)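 WST-1 viability of OCI-AML3 combinations. 20,000 cells per well treated with 0.25 µmol/L JQ1 plus the partner compound (Nutlin-3 0–2 µmol/L or 1–5 µmol/L; TSA 20 nmol/L; vorinostat 0.625 µmol/L; sodium butyrate 0.5 mmol/L; daunorubicin 0–50 nmol/L), applied together for 72 h. Read at 450 nm and expressed as % of untreated. Three experiments run in triplicate.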
# [6] = tested on: K562; assay: Antiproliferative activity against human K562 cells assessed as decrease in cell viability after 96 hrs by WST-1 assay; assay type: functional, cell-based; in short: as §1
# [7] = tested on: Raji; assay: Induction of apoptosis in human Raji cells at 0.25 uM assessed as activation of caspase 3/7 measured after 24 hrs by Caspase-Glo 3/7 assay; assay type: functional, cell-based; in short: as §4
# [8] = tested on: OCI-AML-3; assay: Induction of DNA damage in human OCI-AML-3 cells harbouring DNMT3A-R882C and NPM1c mutants co-expressing wild-type p53 at 0.25 uM assessed as induction of gammaH2AX incubated for 24 hrs in combination with 1 uM NU7026 by immunolabeling method; assay type: functional, cell-based; in short: as §2
# [9] = tested on: OCI-AML-3; assay: Antiproliferative activity against human OCI-AML-3 cells harbouring DNMT3A-R882C and NPM1c mutants co-expressing wild-type p53 at 0.25 uM assessed as decrease in cell viability in combination of 0.5 mM sodium butyrate after 72 hrs by WST-1 assay; assay type: functional, cell-based; in short: as §5
# [10] = tested on: OCI-AML-3; assay: Antiproliferative activity against human OCI-AML-3 cells harbouring DNMT3A-R882C and NPM1c mutants co-expressing wild-type p53 assessed as decrease in cell viability after 96 hrs by WST-1 assay; assay type: functional, cell-based; in short: as §1
# [11] = tested on: OCI-AML-3; assay: Induction of DNA damage in human OCI-AML-3 cells harbouring DNMT3A-R882C and NPM1c mutants co-expressing wild-type p53 at 0.25 uM assessed as increase in pyknotic nuclei incubated for 48 hrs by DAPI staining method; assay type: functional
# In short: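 OCI-AML3 cells treated with 0.25 µmol/L JQ1 for 48 h, cytospun and fixed. DAPI-stained nuclei examined by fluorescence microscopy and the percentage of pyknotic nuclei scored.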
# [12] = tested on: OCI-AML-3; assay: Induction of apoptosis in human OCI-AML-3 cells harbouring DNMT3A-R882C and NPM1c mutants co-expressing wild-type p53 at 0.25 uM measured after 24 hrs by Annexin V/PI staining based flow cytometry method; assay type: functional, cell-based
# In short: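 OCI-AML3 cells treated for 24 h with 0.25 µmol/L JQ1, Nutlin-3 or both. Stained with annexin V and propidium iodide and analyzed by flow cytometry. Quadrant analysis of apoptotic populations.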
# [13] = tested on: OCI-AML-3; assay: Antiproliferative activity against human OCI-AML-3 cells harbouring DNMT3A-R882C and NPM1c mutants co-expressing wild-type p53 at 0.25 uM assessed as decrease in cell viability in combination of 5 to 50 nM daunorubicin after 72 hrs by WST-1 assay; assay type: functional, cell-based; in short: as §5
# [14] = tested on: OCI-AML-3; assay: Induction of apoptosis in human OCI-AML-3 cells harbouring DNMT3A-R882C and NPM1c mutants co-expressing wild-type p53 at 0.25 uM assessed as activation of caspase 3/7 measured at 4 hrs by Caspase-Glo 3/7 assay; assay type: functional, cell-based; in short: as §4
# [15] = tested on: OCI-AML-3; assay: Induction of DNA damage in human OCI-AML-3 cells harbouring DNMT3A-R882C and NPM1c mutants co-expressing wild-type p53 at 0.25 uM assessed as increase in PCNA labelling for 48 hrs by DAPI staining method; assay type: functional, cell-based
# [16] = tested on: OCI-AML-3; assay: Induction of apoptosis in human OCI-AML-3 cells harbouring DNMT3A-R882C and NPM1c mutants co-expressing wild-type p53 at 0.25 uM assessed as activation of caspase 3/7 measured at 2 hrs by Caspase-Glo 3/7 assay; assay type: functional, cell-based; in short: as §4
# [17] = tested on: K562; assay: Induction of apoptosis in human K562 cells at 0.25 uM assessed as activation of caspase 3/7 measured after 24 hrs by Caspase-Glo 3/7 assay; assay type: functional, cell-based; in short: as §4
# [18] = tested on: Raji; assay: Antiproliferative activity against human Raji cells assessed as decrease in cell viability after 96 hrs by WST-1 assay; assay type: functional, cell-based; in short: as §1
# [19] = tested on: OCI-AML-3; assay: Antiproliferative activity against human OCI-AML-3 cells harbouring DNMT3A-R882C and NPM1c mutants co-expressing wild-type p53 at 0.25 uM assessed as cell death after 96 hrs by trypan blue assay; assay type: functional, cell-based; in short: as §3
# [20] = tested on: OCI-AML-3; assay: Induction of apoptosis in human OCI-AML-3 cells harbouring DNMT3A-R882C and NPM1c mutants co-expressing wild-type p53 at 0.25 uM assessed as activation of caspase 8 measured after 24 hrs by Caspase-Glo 8 assay; assay type: functional, cell-based
# In short: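 Caspase-Glo 8 luminescence assay. OCI-AML3 cells plated at 20,000 per well and treated with 0.25 µmol/L JQ1 for 24 h. BI-2536 at 1 µmol/L used as positive control.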
# [21] = tested on: OCI-AML-3; assay: Antiproliferative activity against human OCI-AML-3 cells harbouring DNMT3A-R882C and NPM1c mutants co-expressing wild-type p53 at 0.25 uM assessed as decrease in cell viability in combination of 20 nM trichostatin A after 72 hrs by WST-1 assay; assay type: functional, cell-based; in short: as §5
# [22] = tested on: OCI-AML-3; assay: Induction of apoptosis in human OCI-AML-3 cells harbouring DNMT3A-R882C and NPM1c mutants co-expressing wild-type p53 at 0.25 uM assessed as activation of caspase 3/7 measured after 24 hrs by Caspase-Glo 3/7 assay; assay type: functional, cell-based; in short: as §4
# [23] = tested on: OCI-AML-3; assay: Induction of DNA damage in human OCI-AML-3 cells harbouring DNMT3A-R882C and NPM1c mutants co-expressing wild-type p53 at 0.25 uM assessed as increase in 53BP1 foci incubated for 24 hrs by immunolabeling method; assay type: functional, cell-based; in short: as §2
# [24] = tested on: OCI-AML-3; assay: Induction of DNA damage in human OCI-AML-3 cells harbouring DNMT3A-R882C and NPM1c mutants co-expressing wild-type p53 at 0.25 uM assessed as increase in pan-nuclear gammaH2AX foci incubated for 24 hrs by immunolabeling method; assay type: functional, cell-based; in short: as §2
# [25] = tested on: OCI-AML-3; assay: Induction of DNA damage in human OCI-AML-3 cells harbouring DNMT3A-R882C and NPM1c mutants co-expressing wild-type p53 at 0.25 uM assessed as induction of gammaH2AX incubated for 24 hrs in combination with 10 uM KU60019 by immunolabeling method; assay type: functional, cell-based; in short: as §2
# [26] = tested on: OCI-AML-3; assay: Antiproliferative activity against human OCI-AML-3 cells harbouring DNMT3A-R882C and NPM1c mutants co-expressing wild-type p53 at 0.125 to 0.25 uM assessed as decrease in cell viability in combination of 1 to 5 uM nutlin-3 after 72 hrs by WST-1 assay; assay type: functional, cell-based; conditions: dose 0.125-0.25 µM; in short: as §5
# [27] = tested on: OCI-AML-3; assay: Induction of apoptosis in human OCI-AML-3 cells harbouring DNMT3A-R882C and NPM1c mutants co-expressing wild-type p53 at 1 uM assessed as activation of caspase 8 measured after 24 hrs by Caspase-Glo 8 assay; assay type: functional, cell-based
# In short: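 OCI-AML3 cells plated at 20,000 per well and treated for 24 h. Caspase 8 activation read as luminescent signal with the Caspase-Glo 8 kit; 1 µmol/L is the positive-control level used. Mean of at least three independent experiments ± SEM; Student's t-test, P < 0.05.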
# [28] = tested on: OCI-AML-3; assay: Antiproliferative activity against human OCI-AML-3 cells harbouring DNMT3A-R882C and NPM1c mutants co-expressing wild-type p53 at 1 to 5 uM assessed as decrease in cell viability after 72 hrs by WST-1 assay; assay type: functional, cell-based; conditions: dose 1-5 µM
# In short: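 OCI-AML3 cells (DNMT3A-R882, NPM1c, p53 wild-type) in RPMI 1640 with 10% FCS, L-glutamine, penicillin and streptomycin. Cells plated at 2 × 10^4 per well and exposed for 72 h; DMSO stocks diluted in PBS. WST-1 added and absorbance read at 450 nm 2–4 h later. Viability taken relative to untreated cells (100%). Three experiments in triplicate, mean ± SEM.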
smiles,measurement,setting,value
Cc1sc2c(c1C)C(c1ccc(Cl)cc1)=N[C@@H](CC(=O)OC(C)(C)C)c1nnc(C)n1-2,Activity,[1],Active
same,Activity,[2],inactive
same,Activity,[3],Active
same,Activity,[4],Active
same,Activity,[5],Active
same,IC50,"[6]; K562, 96 h",> 2 µM
same,Activity,[7],Active
same,Activity,[8],inactive
same,Activity,[9],Active
same,IC50,"[10]; OCI-AML-3, 96 h",~0.5 µM
same,Activity,[11],3.2%
same,Activity,[12],Active
same,Activity,[13],Active
same,Activity,[14],inactive
same,Activity,[15],Active
same,Activity,[16],inactive
same,Activity,[17],inactive
same,IC50,[18],~1 µM
same,Activity,[19],Active
same,Activity,[20],inactive
same,Activity,[21],Active
same,Activity,[22],Active
same,Activity,[23],Active
same,Activity,[24],inactive
Cc1sc2c(c1C)C(c1ccc(Cl)cc1)=N[C@H](CC(=O)OC(C)(C)C)c1nnc(C)n1-2,Activity,[6],inactive
same,Activity,[10]; dose 1.0 µM,inactive
same,Activity,[18],inactive
C[C@@H]1CN(CC(=O)Nc2ccc3c(c2)Cc2cccc(-c4cc(=O)cc(N5CCOCC5)o4)c2S3)C[C@H](C)O1.Cc1sc2c(c1C)C(c1ccc(Cl)cc1)=N[C@@H](CC(=O)OC(C)(C)C)c1nnc(C)n1-2,Activity,[25],inactive
COc1ccc(C2=NC(c3ccc(Cl)cc3)C(c3ccc(Cl)cc3)N2C(=O)N2CCNC(=O)C2)c(OC(C)C)c1.Cc1sc2c(c1C)C(c1ccc(Cl)cc1)=N[C@@H](CC(=O)OC(C)(C)C)c1nnc(C)n1-2 (stereo unspecified),Activity,[26],Active
CC[C@@H]1C(=O)N(C)c2cnc(Nc3ccc(C(=O)NC4CCN(C)CC4)cc3OC)nc2N1C1CCCC1,Activity,[27],Active
COc1ccc(C2=NC(c3ccc(Cl)cc3)C(c3ccc(Cl)cc3)N2C(=O)N2CCNC(=O)C2)c(OC(C)C)c1 (stereo unspecified),Activity,[28],inactive
